Calb FLC: C. albicans growth inhibition with fluconazole, primary screen, CaCi-2 strain, Alamar Blue fluorescence; C. albicans CaCi-2 (fluconazole-resistant clinical isolate) + fluconazole, 48 h; growth inhibition, % (no concentration beside the values); 300,000 tested, 0.57% active;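 active = growth inhibition above about 58% in most replicates, limit read from the data, passing the limit was not always enough; inconclusive = exactly half the replicates above a set limit; inactive = most replicates below a set limit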;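 also: all wells also contain fluconazole at 8 µg/ml as a sub-toxic cotreatment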
Mdm2 MdmX PPI: inhibitors of human Mdm2-MdmX association, primary screen, cell-based, luminescence, split luciferase, SaOS-2, uHTS. Protein Mdm4 (Homo sapiens) + E3 ubiquitin-protein ligase Mdm2 (Homo sapiens), …. SaOS-2 split-luciferase Mdm2/MdmX complementation. 330,000 tested, 3% active. inhibition, % at 8 µM;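 active = inhibition of at least 50% at 8 µM in the primary screen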
Target sequence (O15151 whole entry, looked up): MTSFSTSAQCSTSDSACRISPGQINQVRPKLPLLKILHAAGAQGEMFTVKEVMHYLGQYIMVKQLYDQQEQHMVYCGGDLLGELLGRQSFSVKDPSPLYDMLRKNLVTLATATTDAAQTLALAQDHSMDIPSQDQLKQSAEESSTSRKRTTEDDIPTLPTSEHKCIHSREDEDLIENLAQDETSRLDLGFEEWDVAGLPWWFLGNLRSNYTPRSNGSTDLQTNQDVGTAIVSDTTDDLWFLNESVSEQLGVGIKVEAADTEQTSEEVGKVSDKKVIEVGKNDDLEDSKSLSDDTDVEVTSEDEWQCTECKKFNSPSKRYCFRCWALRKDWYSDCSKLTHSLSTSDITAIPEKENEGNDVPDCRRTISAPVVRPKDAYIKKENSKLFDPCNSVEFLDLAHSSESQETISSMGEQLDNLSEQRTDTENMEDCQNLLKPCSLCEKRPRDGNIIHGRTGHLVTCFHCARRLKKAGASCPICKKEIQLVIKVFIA
Target sequence (Q00987 whole entry, looked up): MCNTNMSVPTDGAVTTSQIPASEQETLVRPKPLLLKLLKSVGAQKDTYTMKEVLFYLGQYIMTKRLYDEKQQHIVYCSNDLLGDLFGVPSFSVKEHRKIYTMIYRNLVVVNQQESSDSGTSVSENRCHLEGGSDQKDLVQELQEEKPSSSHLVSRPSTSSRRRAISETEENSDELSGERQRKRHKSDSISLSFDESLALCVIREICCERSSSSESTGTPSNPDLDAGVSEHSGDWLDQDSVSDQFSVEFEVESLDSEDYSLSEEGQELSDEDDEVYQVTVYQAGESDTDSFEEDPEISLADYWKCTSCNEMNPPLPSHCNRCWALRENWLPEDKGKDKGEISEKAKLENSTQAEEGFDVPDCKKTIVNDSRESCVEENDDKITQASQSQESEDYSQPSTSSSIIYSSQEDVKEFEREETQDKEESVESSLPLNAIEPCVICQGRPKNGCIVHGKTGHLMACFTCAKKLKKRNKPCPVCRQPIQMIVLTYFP
T cruzi inh: inhibitors of intracellular T. cruzi growth, primary screen, luminescence, NIH3T3 host cells | T. cruzi beta-gal in NIH3T3, 90 h | inhibition, % (no concentration beside the values) | 300,000 tested, 1.4% active;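 active = mean inhibition across valid replicates above about 55%, limit read from the data; inconclusive = mean below that limit but half or more replicates reach it; inactive = mean below it, under half of replicates reach it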;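 also: signal also drops with host cell toxicity which is not excluded here; higher percent means less beta-gal luminescence so fewer parasites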
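Assay system: NIH/3T3 host cells with β-galactosidase reporter T. cruzi; input: 5,000 host fibroblasts per well; compound: single 50 nL compound addition per well in DMSO; timing: ≥90 h infection period, 3 h prior cell attachment; measured by: GalScreen β-gal luminescence, detergent lysis, 60 min; evaluation: percent inhibition of parasite-derived β-gal signal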
Beta cell apopt: inhibitors of cytokine-induced beta cell apoptosis, primary screen, luminescence. INS-1E cytokine-induced death, ATP luminescence, 48 h; percent of positive-control rescue, neutral wells zero. protection from apoptosis, % (no concentration beside the values). 300,000 tested, 0.8% active. AID 435005, 2010;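 active = Every replicate reaches about 75%, or at least half do and their mean reaches it too, limit read from the data; inconclusive = At least half of replicates reach the limit but their mean does not; inactive = Under half of replicates reach the limit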;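 also: higher means more ATP so stronger rescue from cytokine killing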
SKKanGAS inh: S. pyogenes SKKanGAS growth inhibitors in kanamycin, primary screen, streptokinase expression inhibitor project, SKKanGAS strain, BacTiter-Glo luminescence | inhibition, % at 7.5 µM | 6 h | 300,000 tested, 1.3% active;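 active = mean replicate score, as percent of positive control median, at least 50; inconclusive = mean below 50 but one replicate at or above 50; inactive = mean and every replicate below 50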;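 also: strain carries kanamycin resistance gene driven by streptokinase promoter and grows in 40 µg/ml kanamycin; loss of luminescence reflects streptokinase promoter inhibition or plain growth inhibition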
CSC inhib: cancer stem cell viability inhibitors, primary screen, luminescence; cancer stem cell-like cells viability; inhibition, % at 7.5 µM; 300,000 tested, 1.1% active; in the data active = inhibition above about 75%; inconclusive = no clear call, values can overlap the other calls; tested in HMLE shEcad cells
Mdm2-MdmX conf: Mdm2-MdmX complex disruptors, retested hits, confirmation, luminescence, single concentration. shares compounds with Mdm2 MdmX PPI. Mdm2-MdmX binding, luminescent assay. inhibition, % at 8 µM. 10,000 tested, 55% active. AID 489028, 2010; in the data active = inhibition above about 40%
Full FLuc ctr: full-length luciferase signal inhibition, confirmation, counter-screen for Mdm2/MdmX interaction inhibitor project, cell-based, single concentration, SaOS-2. AID 504607, 2011. inhibition, % at 8 µM. 6,200 tested, 77% active. shares compounds with Mdm2 MdmX PPI. SaOS-2 full-length luciferase counterscreen, luminescence;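 active = mean inhibition at 8 µM reaching about 37%, which flags the compound as non-specific, limit read from the data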;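 also: p53-null SaOS-2 cells with luciferase driven by a doxycycline-inducible promoter; compound on cells about two nights before reading with doxycycline added after day one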
Hits are given with their value; - = inactive; ? = inconclusive; . = not tested or not shown. An excerpt weighted towards active compounds, which were near 5.7% of everything screened.

SMILES	Calb FLC	Mdm2 MdmX PPI	T cruzi inh	Beta cell apopt	SKKanGAS inh	CSC inhib	Mdm2-MdmX conf	others
COc1ccc(CCNc2cc(C)nc3c(-c4ccccc4)c(C)nn23)cc1OC	-	-	-	-	-	-	.
N=C1C(c2nc3ccccc3s2)=C(O)CN1NC(=O)c1ccccc1[N+](=O)[O-]	-	54.4	-	-	-	-	-
COc1ccc(NC2=NCC(=O)N2Cc2cccs2)cc1	-	55.5	-	-	-	-	-
O=C(CCN1C(=O)/C(=C\c2ccccc2)SC1=S)N1CCCCC1	-	57	-	-	-	-	72	Full FLuc ctr=61
COC1(OC)C=CC(=O)C=C1NC(=O)c1ccccc1OC(C)=O	-	82.1	-	-	-	-	66.5	Full FLuc ctr=-
CCc1ccc(Nc2nnc(SCC(=O)c3c(N)n(C4CC4)c(=O)[nH]c3=O)s2)cc1	.	-	.	-	.	.	.
CC(c1ccccc1)N1C(=O)c2ccc(C(=O)Nc3ccccc3C(=O)O)cc2C1=O (stereo not drawn)	-	-	-	.	-	-	.
CCN(CC)S(=O)(=O)c1cccc(C(=O)N/N=C(\C)c2ccc(O)cc2O)c1	-	73	64	.	-	.	57	Full FLuc ctr=106
CN1CCN(c2ccc(Cl)cc2NC(=O)c2ccc(S(=O)(=O)N3CCCCCC3)cc2)CC1	-	67	-	-	-	-	-	Full FLuc ctr=72
Cc1ccc(S(=O)(=O)NCCC2(C(C)C)CCOC(C)(C)C2)cc1 (stereo not drawn)	-	-	-	-	-	-	.
O=C(OCC(=O)N1CCc2ccccc21)c1ccccn1	-	-	-	-	-	-	.
CCN1CCc2c(sc(NC(=O)c3ccc(S(=O)(=O)N(C)c4ccccc4)cc3)c2C(=O)NC)C1	-	59	-	-	-	-	-
CCCCNC(=O)c1onc(CSc2cc(C)cc(C)c2)c1C(=O)NCCCC	-	-	-	-	-	-	.
O=C(Nc1ccc(N2CCOCC2)cc1)c1ccc(S(=O)(=O)NCc2ccco2)cc1	-	-	-	-	-	-	.
CCC(=O)N(CCC(c1ccc(C)cc1)c1ccco1)Cc1ccco1 (stereo not drawn)	-	-	-	-	-	-	.
CC(C(=O)OCC(=O)Nc1cccc(S(=O)(=O)N(C)C)c1)N1C(=O)c2ccccc2C1=O (stereo not drawn)	-	-	-	-	-	-	.
CCN(CC)c1ccc2c(Cl)c(Br)c(=O)oc2c1	-	100.4	59.4	-	-	?	43.9	Full FLuc ctr=-
CC12CC(c3ccccc3O1)N(C(=O)c1ccco1)C(=S)N2c1ccccc1 (stereo not drawn)	-	62.7	-	-	-	-	-
COc1ccc(C(C(=O)NC2CCCC2)N(C(=O)CNC(=O)c2ccco2)c2cccnc2)cc1 (stereo not drawn)	-	-	-	-	-	.	.
CC(Sc1nnnn1-c1cccc(F)c1)C(=O)NC1CCCC1 (stereo not drawn)	.	-	.	-	.	.	.
Cc1nn(-c2ccccc2)c(C)c1/C=N/NC(=O)c1ccc(F)cc1	-	-	-	-	-	-	.
CCOC(=O)c1cnc(-n2nc(C)cc2C)nc1NC1CCCCC1	-	86	76	.	83	-	92	Full FLuc ctr=-
Cc1ccc(Cl)cc1N1CCN(C(=O)c2cc3c(=O)n(C)c4ccccc4c3n2C)CC1	-	98	-	-	-	-	86	Full FLuc ctr=67
CCOc1ccc(S(=O)(=O)NCCC(=O)NCc2ccc(OC)c(OC)c2)cc1	.	-	.	-	.	-	.
CC(=O)c1ccc(NC(=O)CSc2nc(C3CC3)nc3ccccc23)cc1	-	64.1	-	-	-	-	-
SMILES	Calb FLC	Mdm2 MdmX PPI	T cruzi inh	Beta cell apopt	SKKanGAS inh	CSC inhib	Mdm2-MdmX conf	others
CCCC(=O)Nc1ccc(C(=O)N/N=C/c2ccc([N+](=O)[O-])o2)cc1	-	-	-	.	-	-	.
COC(=O)c1cc(C(=O)N2CCN(c3ccccc3OC)CC2)cc([N+](=O)[O-])c1	-	52	-	-	-	-	56	Full FLuc ctr=60
CN(C)CCCNc1nc2sc3c(c2c(=O)n1CCc1ccccc1)CCCCC3	-	70	?	-	-	-	-
Cc1sc(NC(=O)c2ccco2)nc1-c1ccc2c(c1)CC(C)N2C(=O)C1CC1 (stereo not drawn)	-	85	-	-	-	-	55	Full FLuc ctr=53
COc1ccc(NC2=NCCC(=O)N2Cc2cccs2)cc1	-	-	-	-	-	-	.
N#Cc1cccc(NC(=O)CCNS(=O)(=O)c2ccc3[nH]c(=O)oc3c2)c1	-	-	-	-	-	-	.
COc1ccc2[nH]c3c(c2c1)CCN1C(=O)C(CC(=O)NCCC2=CCCCC2)C[C@H](C(=O)N2CCCCC2)[C@@]31CCc1ccccc1 (stereo partly drawn)	.	88	.	.	.	.	-
Cc1csc(CN(C)C(=O)CC2C(=O)NCCN2Cc2ccc(F)c(F)c2)n1 (stereo not drawn)	-	-	-	-	-	-	.
COc1cccc(/C=N/NC(=O)c2c(C)nc3ccc(Br)cn23)c1O	108.8	66.7	69.3	81.6	66.5	89.3	73.6	Full FLuc ctr=-
CCOc1cccc(/C=N/NC(=S)Nc2ccccc2[N+](=O)[O-])c1O	-	85	-	-	73	-	83	Full FLuc ctr=49
COC(=O)c1ccc(C2N=C(c3cccs3)CC(c3ccccc3O)N2)cc1 (stereo not drawn)	-	-	-	-	-	-	.
O=C(C1=C[C@@H](c2csc3ccccc23)C[C@@H](OCCCCO)O1)N1CCN(Cc2ccc3c(c2)OCO3)CC1	-	-	-	-	-	-	.
Cc1nnc2ccc(-c3cccc(NS(=O)(=O)c4cc(F)ccc4F)c3)nn12	-	-	-	-	-	-	.
CCN1CCN(C(CNS(=O)(=O)c2ccc(OC)cc2)c2cccnc2)CC1 (stereo not drawn)	-	-	-	-	-	-	.
O=C(OCn1ncc(Br)c(Br)c1=O)c1ccc(F)cc1	-	98.6	-	99.5	-	-	100.1	Full FLuc ctr=-
O=C(CN1C(=O)/C(=C/c2ccccc2)SC1=S)N1CCN(CCc2ccccn2)CC1	.	84	-	-	-	-	54	Full FLuc ctr=-
CCOc1ccc2[nH]c3c(N4CCc5ccccc5C4)ncnc3c2c1	-	56.8	-	-	51.3	86.8	59.4	Full FLuc ctr=-
O=C1[C@@H](Oc2ccccc2)[C@@H](c2ccncc2)N1c1ccncc1	.	-	.	.	.	.	.
O=C(NC1CCCCC1)c1ccc(S(=O)(=O)c2ccccc2Cl)c([N+](=O)[O-])c1	-	77.0	-	-	-	-	65.8	Full FLuc ctr=-

Screening data as filed in PubChem.
